{
  "source": "PubChem BioAssay AID588425",
  "about": "(Johns Hopkins Ion Channel Center, 2011)",
  "note": "Activity calls are given as the source filed them.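 The calls were made as follows: active = any inhibition of the KCNQ1 potassium channel at some tested dose, with a fitted dose response curve; inactive = no inhibition at any dose or no curve fitted.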",
  "data": [
    {"target": "Potassium voltage-gated channel subfamily KQT member 1 (Homo sapiens) (UniProt P51787)", "sequence (P51787 whole entry, looked up)": "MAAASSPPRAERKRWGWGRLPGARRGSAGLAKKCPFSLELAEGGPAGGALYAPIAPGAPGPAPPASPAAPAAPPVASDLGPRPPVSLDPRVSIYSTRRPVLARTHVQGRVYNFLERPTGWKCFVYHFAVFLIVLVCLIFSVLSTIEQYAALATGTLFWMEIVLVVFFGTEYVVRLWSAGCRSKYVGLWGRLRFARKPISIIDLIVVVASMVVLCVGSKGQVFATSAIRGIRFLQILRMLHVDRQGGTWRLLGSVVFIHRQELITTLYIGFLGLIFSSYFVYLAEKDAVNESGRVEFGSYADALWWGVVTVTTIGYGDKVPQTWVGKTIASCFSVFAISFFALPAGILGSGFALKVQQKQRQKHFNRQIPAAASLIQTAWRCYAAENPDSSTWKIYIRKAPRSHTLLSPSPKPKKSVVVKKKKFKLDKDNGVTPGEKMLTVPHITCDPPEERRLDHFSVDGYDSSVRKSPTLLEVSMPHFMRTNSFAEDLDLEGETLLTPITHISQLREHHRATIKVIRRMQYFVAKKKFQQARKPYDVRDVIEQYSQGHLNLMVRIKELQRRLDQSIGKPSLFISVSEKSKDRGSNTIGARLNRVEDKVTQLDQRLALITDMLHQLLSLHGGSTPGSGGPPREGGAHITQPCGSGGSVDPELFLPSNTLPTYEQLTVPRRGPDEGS", "assay": "KCNQ1 channel current inhibition, SAR follow-up, selectivity assay for KCNQ2 inhibitor project, automated patch clamp, KCNQ1-CHO cells (AID 588425)", "settings": "not given", "how_it_was_run": "(§1)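 Repeats: quadruplicate per concentration; material: CHO cells expressing the KCNQ1 potassium channel; schedule: 2,000 ms depolarization per sweep; detection: automated patch clamp, amphotericin B-perforated recording of potassium current; dosing: several compound concentrations per compound, concentration-response series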", "units": {"IC50": "µM"}, "values": [
      {"smiles": "CCC(C(=O)Nc1ccc(N2CCCC2)cc1)c1ccccc1", "note": "(stereo unspecified)", "IC50": 29},
      {"smiles": "CCC(C(=O)Nc1ccccc1-n1cccc1)c1ccccc1", "note": "(stereo unspecified)", "IC50": 13.7},
      {"smiles": "CCC(C(=O)Nc1ccccc1N1CCCC1)c1cccc(OC)c1", "note": "(stereo unspecified)", "IC50": 22.1},
      {"smiles": "CCC(C(=O)Nc1ccccc1N1CCCC1)c1ccccc1", "note": "(stereo unspecified)", "IC50": 19.5},
      {"smiles": "CCC(C(=O)Nc1ccccc1N1CCCC1)c1ccc(Cl)c(Cl)c1", "note": "(stereo unspecified)", "IC50": 9.96},
      {"smiles": "CCC(C(=O)Nc1ccccc1N1CCCC1)c1ccc(F)cc1", "note": "(stereo unspecified)", "IC50": 6.8},
      {"smiles": "CC[C@H](C(=O)Nc1ccccc1N1CCCC1)c1ccccc1", "IC50": 2.92},
      {"smiles": "O=C(Nc1ccccc1N1CCCC1)C1CCc2ccccc21", "note": "(stereo unspecified)", "IC50": 12.1},
      {"smiles": "CC[C@@H](C(=O)Nc1ccccc1N1CCCC1)c1ccccc1", "IC50": 8.67},
      {"smiles": "CC[C@@H](C(=O)Nc1ccc(N2CCCC2)cc1)c1ccccc1", "IC50": 14.9},
      {"smiles": "CCC(C(=O)Nc1ccccc1N1CCCC1)c1cccc(Cl)c1", "note": "(stereo unspecified)", "IC50": 11.2},
      {"smiles": "CC(C(=O)Nc1ccccc1N1CCCC1)c1ccccc1", "note": "(stereo unspecified)", "IC50": 29},
      {"smiles": "CCC(C(=O)Nc1ccccc1N1CCCC1)c1cccc(F)c1", "note": "(stereo unspecified)", "IC50": 17.7},
      {"smiles": "CCC(C(=O)Nc1ccccc1N1CCCC1)c1ccc(F)c(F)c1", "note": "(stereo unspecified)", "IC50": 2.58}
    ]},
    {"target": "Potassium voltage-gated channel subfamily KQT member 1 (Homo sapiens) (UniProt P51787)", "assay": "KCNQ1 channel current inhibition, SAR follow-up, selectivity assay for KCNQ2 inhibitor project, automated patch clamp, KCNQ1-CHO cells (AID 588425)", "settings": "at 30 µM (top of the series)", "how_it_was_run": "as §1", "values": [
      {"smiles": "C[C@H](C(=O)Nc1ccccc1N1CCCC1)c1ccccc1", "current change, negative = inhibition": "inactive"},
      {"smiles": "CCC(C(=O)Nc1ccccc1N1CCCC1)c1ccccc1F", "note": "(stereo unspecified)", "current change, negative = inhibition": "inactive"},
      {"smiles": "CCC(C(=O)Nc1ccccc1N1CCCC1)c1ccc(Cl)cc1", "note": "(stereo unspecified)", "current change, negative = inhibition": "inactive"},
      {"smiles": "CCC(C(=O)Nc1ccccc1N1CCCC1)c1cccc(C)c1", "note": "(stereo unspecified)", "current change, negative = inhibition": "inactive"},
      {"smiles": "CCC(C(=O)Nc1ccccc1N1CCCC1)c1cccc(C(F)(F)F)c1", "note": "(stereo unspecified)", "current change, negative = inhibition": "inactive"},
      {"smiles": "CCC(C(=O)Nc1ccccc1-c1ccccc1)c1ccccc1", "note": "(stereo unspecified)", "current change, negative = inhibition": "inactive"},
      {"smiles": "CC[C@H](C(=O)Nc1ccc(N2CCCC2)cc1)c1ccccc1", "current change, negative = inhibition": "inactive"}
    ]}
  ]
}
